Data taken from ChEMBL document CHEMBL3286267, “Discovery of MK-4409, a Novel Oxazole FAAH Inhibitor for the Treatment of Inflammatory and Neuropathic Pain” (ACS Med Chem Lett, 2014).
Converted amounts (≈) assume the structure as drawn. The source made the active and inactive calls. No cut-off for these calls is given here.

Key:
Rattus norvegicus [1] = assay: Analgesic activity in Sprague-Dawley rat complete Freund's adjuvant-induced inflammatory pain model assessed as reversal of mechanical allodynia at 10 mg/kg, po single dose measured after 1 hr; format: functional
Procedure, shortened: (§1)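 Inflammatory pain induced in rats by intraplantar injection of complete Freund's adjuvant into the hind paw. Mechanical allodynia was assessed at 1 and 3 h after a single oral dose. For each rat, percent reversal = (postdose – predose)/(preinjury – predose), averaged over n = 6.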

[2] = Plasma concentration in Sprague-Dawley rat at 30 mg/kg/day, po measured after 24 hrs on day 9; format: ADME, organism-based; parameters: route oral
Procedure, shortened: (§2)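 Chronic paradigm in the CFA inflammatory pain model in rats (intraplantar complete Freund's adjuvant in the hind paw). Daily oral dosing continued for up to 10 days, with a pan CB agonist run for comparison. Allodynia was followed over the days. Plasma exposures were sampled at 3 and 24 h after dosing at 30 mg/kg.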

[3] = Clearance in rat at 1 mg/kg, iv and 2 mg/kg, po; format: ADME, organism-based; conditions: in vivo
Procedure, shortened: (§3)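 Rat PK given 1 mg/kg iv in DMSO/PEG400/H2O 20/60/20 and 2 mg/kg po in either Imwitor/Tween 1/1 or PEG400/Tween80/H2O 40/10/50. Half-life, clearance, volume of distribution, dose-normalized AUC (AUCN) and oral bioavailability were derived.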

[4] = Plasma concentration in Sprague-Dawley rat at 30 mg/kg/day, po measured after 24 hrs on day 8; format: ADME, organism-based; parameters: route oral; procedure, shortened: as §2
[5] = Fraction unbound in human plasma; format: ADME, cell-free
Rattus norvegicus [6] = assay: Analgesic activity in Sprague-Dawley rat complete Freund's adjuvant-induced inflammatory pain model assessed as reversal of mechanical allodynia at 30 mg/kg, po single dose measured after 3 hrs; format: functional; procedure, shortened: as §1
[7] = Half life in rat at 1 mg/kg, iv and 2 mg/kg, po; format: ADME, organism-based; conditions: in vivo; procedure, shortened: as §3
[8] = Plasma concentration in Sprague-Dawley rat at 30 mg/kg/day, po measured after 24 hrs on day 3; format: ADME, organism-based; parameters: route oral; procedure, shortened: as §2
[9] = Plasma concentration in Sprague-Dawley rat at 30 mg/kg/day, po measured after 24 hrs on day 10; format: ADME, organism-based; parameters: route oral; procedure, shortened: as §2
Rattus norvegicus [10] = assay: Analgesic activity in Sprague-Dawley rat complete Freund's adjuvant-induced inflammatory pain model assessed as reversal of mechanical allodynia at 10 mg/kg, po single dose measured after 3 hrs; format: functional; procedure, shortened: as §1
[11] = Inhibition of human vesicular monoamine transporter
Procedure, shortened: (§4)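 In vitro assays, with values reported as the average of at least three duplicates.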

[12] = Fraction unbound in rhesus monkey plasma; format: ADME, cell-free, Macaca mulatta
[13] = Plasma concentration in Sprague-Dawley rat at 30 mg/kg/day, po measured after 3 hrs on day 9; format: ADME, organism-based; parameters: route oral; procedure, shortened: as §2
Rattus norvegicus [14] = assay: Toxicity in Harlan rat assessed as motor impairment at 3 mg/kg, po by rotarod test; format: organism-based; parameters: dose 3 mg/kg, route oral; conditions: in vivo
[15] = Plasma concentration in Sprague-Dawley rat at 30 mg/kg/day, po measured after 3 hrs on day 1; format: ADME, organism-based; parameters: route oral; procedure, shortened: as §2
[16] = biological target: T1, Fatty-acid amide hydrolase 1 (Rattus norvegicus, UniProt P97612); assay: Inhibition of rat FAAH lysate using AMCAA as substrate by fluorescence assay; procedure, shortened: as §4
T1 sequence (P97612 whole entry): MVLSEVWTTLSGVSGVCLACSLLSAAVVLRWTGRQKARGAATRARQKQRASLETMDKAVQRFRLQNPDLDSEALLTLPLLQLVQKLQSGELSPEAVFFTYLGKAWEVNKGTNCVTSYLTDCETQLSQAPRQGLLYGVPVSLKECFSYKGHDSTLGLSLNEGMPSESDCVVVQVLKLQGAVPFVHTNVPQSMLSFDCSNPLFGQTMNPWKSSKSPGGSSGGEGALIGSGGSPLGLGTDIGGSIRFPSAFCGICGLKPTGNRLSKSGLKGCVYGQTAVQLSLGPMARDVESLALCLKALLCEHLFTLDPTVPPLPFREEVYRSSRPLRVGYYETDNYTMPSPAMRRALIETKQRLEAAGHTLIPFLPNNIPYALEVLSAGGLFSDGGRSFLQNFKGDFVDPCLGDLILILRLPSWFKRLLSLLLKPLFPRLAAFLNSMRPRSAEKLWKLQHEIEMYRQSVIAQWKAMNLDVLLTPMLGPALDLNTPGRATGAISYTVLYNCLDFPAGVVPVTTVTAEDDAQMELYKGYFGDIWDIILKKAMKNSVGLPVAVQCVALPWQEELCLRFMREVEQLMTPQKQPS

[17] = Bioavailability in rat at 1 mg/kg, iv and 2 mg/kg, po; format: ADME, organism-based; conditions: in vivo; procedure, shortened: as §3
Rattus norvegicus [18] = assay: Dose normalized AUC in rat at 1 mg/kg, iv and 2 mg/kg, po; format: ADME, organism-based; conditions: in vivo; procedure, shortened: as §3
[19] = biological target: Voltage-gated inwardly rectifying potassium channel KCNH2 (Homo sapiens, UniProt Q12809); assay: Displacement of [35S]MK-499 from human ERG
Procedure, shortened: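 hERG K+ channel binding assay measuring displacement of the radiolabelled channel blocker [35S]MK-499. Values are averages of at least three duplicates.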

[20] = Plasma concentration in Sprague-Dawley rat at 30 mg/kg/day, po measured after 3 hrs on day 5; format: ADME, organism-based; parameters: route oral; procedure, shortened: as §2
[21] = Fraction unbound in rat plasma; format: ADME, cell-free
[22] = Plasma concentration in Sprague-Dawley rat at 30 mg/kg/day, po measured after 24 hrs on day 5; format: ADME, organism-based; parameters: route oral; procedure, shortened: as §2
[23] = Plasma concentration in Sprague-Dawley rat at 30 mg/kg/day, po measured after 24 hrs on day 2; format: ADME, organism-based; parameters: route oral; procedure, shortened: as §2
[24] = Plasma concentration in Sprague-Dawley rat at 30 mg/kg/day, po measured after 3 hrs on day 8; format: ADME, organism-based; parameters: route oral; procedure, shortened: as §2
[25] = Fraction unbound in dog plasma; format: ADME, cell-free, Canis lupus familiaris
[26] = Volume of distribution at steady state in rat at 1 mg/kg, iv and 2 mg/kg, po; format: ADME, organism-based; conditions: in vivo, read-out: Vdss; procedure, shortened: as §3
[27] = Plasma concentration in Sprague-Dawley rat at 30 mg/kg/day, po measured after 3 hrs on day 2; format: ADME, organism-based; parameters: route oral; procedure, shortened: as §2
Rattus norvegicus [28] = assay: Analgesic activity in Sprague-Dawley rat complete Freund's adjuvant-induced inflammatory pain model assessed as reversal of mechanical allodynia at 30 mg/kg, po single dose measured after 1 hr; format: functional; procedure, shortened: as §1
[29] = biological target: T2, Fatty-acid amide hydrolase 1 (Homo sapiens, UniProt O00519); assay: Inhibition of human FAAH lysate using AMCAA as substrate by fluorescence assay; procedure, shortened: as §4
T2 sequence (O00519 whole entry): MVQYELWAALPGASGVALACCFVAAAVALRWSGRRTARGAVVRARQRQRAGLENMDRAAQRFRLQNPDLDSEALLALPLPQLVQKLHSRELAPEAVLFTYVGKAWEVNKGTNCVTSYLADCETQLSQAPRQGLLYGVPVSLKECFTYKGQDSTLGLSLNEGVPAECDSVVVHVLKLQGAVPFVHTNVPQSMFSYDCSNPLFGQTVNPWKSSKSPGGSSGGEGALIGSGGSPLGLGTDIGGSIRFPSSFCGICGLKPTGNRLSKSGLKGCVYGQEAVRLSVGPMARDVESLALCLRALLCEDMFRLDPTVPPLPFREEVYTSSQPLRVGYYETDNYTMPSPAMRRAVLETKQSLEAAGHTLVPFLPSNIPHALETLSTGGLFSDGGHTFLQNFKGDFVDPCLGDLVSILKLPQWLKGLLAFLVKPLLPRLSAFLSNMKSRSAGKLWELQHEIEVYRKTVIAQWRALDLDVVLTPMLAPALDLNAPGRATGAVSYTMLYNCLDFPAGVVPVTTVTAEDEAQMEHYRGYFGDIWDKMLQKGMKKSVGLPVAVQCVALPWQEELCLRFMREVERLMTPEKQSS

[30] = Plasma concentration in Sprague-Dawley rat at 30 mg/kg/day, po measured after 3 hrs on day 10; format: ADME, organism-based; parameters: route oral; procedure, shortened: as §2
[31] = Plasma concentration in Sprague-Dawley rat at 30 mg/kg/day, po measured after 3 hrs on day 3; format: ADME, organism-based; parameters: route oral; procedure, shortened: as §2
Rattus norvegicus [32] = assay: Analgesic activity in Sprague-Dawley rat complete Freund's adjuvant-induced inflammatory pain model assessed as reversal of mechanical allodynia at 30 mg/kg/day, po measured up to 10 days; format: functional, organism-based; procedure, shortened: as §2
Rattus norvegicus [33] = assay: Antiallodynic activity in Harlan rat spinal nerve ligation model of neuropathic pain assessed as reversal of allodynia at 3 mg/kg, po; format: functional
Rattus norvegicus [34] = assay: Antiallodynic activity in Harlan rat spinal nerve ligation model of neuropathic pain assessed as reversal of allodynia at 21 mg/kg, po; format: functional, organism-based; parameters: dose 21 mg/kg
Procedure, shortened: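 Rat spinal nerve ligation model of neuropathic pain, scored as percent reversal of allodynia after dosing. A rota-rod test run alongside served as a counterscreen for motor impairment.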

Rattus norvegicus [35] = assay: Dose normalized AUC in rat at 1 mg/kg, iv and 1 to 2 mg/kg, po; format: ADME, organism-based; conditions: in vivo; procedure, shortened: as §3
[36] = Clearance in rat at 1 mg/kg, iv and 1 to 2 mg/kg, po; format: ADME, organism-based; conditions: in vivo; procedure, shortened: as §3
[37] = Volume of distribution at steady state in rat at 1 mg/kg, iv and 1 to 2 mg/kg, po; format: ADME, organism-based; conditions: in vivo, read-out: Vdss; procedure, shortened: as §3
[38] = Half life in rat at 1 mg/kg, iv and 1 to 2 mg/kg, po; format: ADME, organism-based; conditions: in vivo; procedure, shortened: as §3
[39] = Bioavailability in rat at 1 mg/kg, iv and 1 to 2 mg/kg, po; format: ADME, organism-based; conditions: in vivo; procedure, shortened: as §3
[40] = Solubility in fasted state simulated intestinal fluid; format: ADME

Chain of Voltage-gated inwardly rectifying potassium channel KCNH2 (Q12809 whole entry): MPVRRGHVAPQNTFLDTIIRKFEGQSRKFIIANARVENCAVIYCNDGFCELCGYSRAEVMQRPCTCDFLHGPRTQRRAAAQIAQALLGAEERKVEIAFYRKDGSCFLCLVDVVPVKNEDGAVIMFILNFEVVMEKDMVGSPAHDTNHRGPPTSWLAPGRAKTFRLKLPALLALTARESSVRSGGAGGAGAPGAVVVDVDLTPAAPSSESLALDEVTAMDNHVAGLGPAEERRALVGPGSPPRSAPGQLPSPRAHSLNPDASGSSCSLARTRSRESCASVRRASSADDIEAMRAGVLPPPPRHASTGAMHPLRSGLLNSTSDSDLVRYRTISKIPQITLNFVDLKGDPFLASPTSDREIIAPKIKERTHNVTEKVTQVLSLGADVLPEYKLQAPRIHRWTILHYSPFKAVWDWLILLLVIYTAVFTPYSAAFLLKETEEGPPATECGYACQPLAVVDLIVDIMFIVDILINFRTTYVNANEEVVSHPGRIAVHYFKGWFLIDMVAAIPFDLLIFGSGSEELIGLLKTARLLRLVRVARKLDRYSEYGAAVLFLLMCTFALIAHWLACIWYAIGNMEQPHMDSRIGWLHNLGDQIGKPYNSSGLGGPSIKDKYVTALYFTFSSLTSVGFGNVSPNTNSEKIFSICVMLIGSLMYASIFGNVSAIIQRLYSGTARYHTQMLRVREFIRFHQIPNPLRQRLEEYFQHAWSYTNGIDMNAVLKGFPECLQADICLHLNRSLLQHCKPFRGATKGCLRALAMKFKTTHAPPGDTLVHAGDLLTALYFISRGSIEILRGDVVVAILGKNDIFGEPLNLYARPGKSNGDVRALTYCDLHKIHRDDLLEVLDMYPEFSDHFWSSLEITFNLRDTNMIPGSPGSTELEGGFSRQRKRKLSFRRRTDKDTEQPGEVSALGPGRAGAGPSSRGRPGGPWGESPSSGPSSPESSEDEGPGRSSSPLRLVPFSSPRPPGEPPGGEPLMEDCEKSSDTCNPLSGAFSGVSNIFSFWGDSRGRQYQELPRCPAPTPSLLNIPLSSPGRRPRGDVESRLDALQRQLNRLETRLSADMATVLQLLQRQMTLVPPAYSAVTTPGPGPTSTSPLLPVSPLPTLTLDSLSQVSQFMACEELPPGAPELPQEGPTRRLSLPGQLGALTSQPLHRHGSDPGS

Compound: CC(C)(O)c1ccc(-c2nc(-c3ccc(F)cc3)oc2Sc2ccc(Cl)cn2)cn1
- Activity (Rattus norvegicus [1]): 49%
- concentration at 24 h [2]: 8.3 µM
- clearance [3]: 20 mL/min/kg
- concentration at 24 h [4]: 7.3 µM
- fraction unbound [5]: 0.016
- Activity (Rattus norvegicus [6]): 71%
- half-life [7]: 4.3 h
- concentration at 24 h [8]: 4.1 µM
- concentration at 24 h [9]: 7.9 µM
- Activity (Rattus norvegicus [10]): 51%
- EC50 [11]: > 20000 nM
- fraction unbound [12]: 0.008
- concentration at 3 h [13]: 13.7 µM
- Activity (Rattus norvegicus [14]): Non-toxic
- concentration at 3 h [15]: 5.4 µM
- IC50 [16]: 11 nM
- bioavailability [17]: 120%
- AUC/dose (Rattus norvegicus [18]): 2.2 µM·kg·h/mg
- Ki [19]: 1250 nM
- concentration at 3 h [20]: 13.2 µM
- fraction unbound [21]: 0.029
- concentration at 24 h [22]: 6.5 µM
- concentration at 24 h [23]: 2.1 µM
- concentration at 3 h [24]: 12.2 µM
- fraction unbound [25]: 0.012
- Vd [26]: 6.2 L/kg
- concentration at 3 h [27]: 8 µM
- Activity (Rattus norvegicus [28]): 70%
- IC50 [29]: 11 nM
- concentration at 3 h [30]: 14.2 µM
- concentration at 3 h [31]: 11.9 µM
- Activity (Rattus norvegicus [32]): Active
- inhibition in vivo at 3 mg/kg (Rattus norvegicus [33]): 50%

Compound: Clc1ccc(Sc2c[nH]nc2-c2ccc3c(c2)OCCO3)cc1
- IC50 [16]: 125 nM
- Ki [19]: 1540 nM
- IC50 [29]: 119 nM

Compound: NC(=O)c1cccc(-c2cccc(OC(=O)NC3CCCCC3)c2)c1
- Activity (Rattus norvegicus [34]): Active

Compound: CS(=O)(=O)c1ccc(-c2nc(-c3ccccc3)oc2Sc2ccc(Cl)cc2)cc1
- IC50 [16]: 6 nM
- Ki [19]: 28500 nM
- IC50 [29]: 13 nM

Compound: CS(=O)(=O)c1ccc(-c2nn(-c3ccc(F)cc3)cc2Sc2ccc(Cl)cc2)cc1
- AUC/dose (Rattus norvegicus [35]): 1.06 µM·kg·h/mg
- clearance [36]: 34 mL/min/kg
- Vd [37]: 8.4 L/kg
- EC50 [11]: 363 nM
- IC50 [16]: 6 nM
- Ki [19]: 637 nM
- half-life [38]: 1.79 h
- bioavailability [39]: 100%
- solubility [40]: 3 µg/mL (≈ 6.54 µM)
